Measurements as given in ChEMBL document CHEMBL1158632, “Design, synthesis, and antibacterial activity of 2,5-dihydropyrrole formyl hydroxyamino derivatives as novel peptide deformylase inhibitors” (2010).
Values after ≈ are worked out from the molar mass of the structure shown.

What was measured:
Format in all cases: functional
Escherichia coli [1] = experiment: Antibacterial activity against Escherichia coli ATCC 35218 by microbroth dilution technique
In short: (§1)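 Read-out was the minimum inhibitory concentration (MIC), found by broth microdilution.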

Staphylococcus aureus [2] = experiment: Antibacterial activity against Staphylococcus aureus ATCC 25923 by microbroth dilution technique; in short: as §1
Staphylococcus aureus [3] = experiment: Antibacterial activity against methicillin-resistant Staphylococcus aureus ATCC 43300 by microbroth dilution technique
[4] = system: Staphylococcus epidermidis; experiment: Antibacterial activity against Staphylococcus epidermidis ATCC 12228 by microbroth dilution technique; in short: as §1
Staphylococcus aureus [5] = experiment: Antibacterial activity against methicillin-susceptible Staphylococcus aureus ATCC 29213 by microbroth dilution technique; in short: as §1
Escherichia coli [6] = experiment: Antibacterial activity against Escherichia coli ATCC 25922 by microbroth dilution technique; in short: as §1

| Compound | MIC (Escherichia coli [1]) [µg/mL] | MIC (Staphylococcus aureus [2]) [µg/mL] | MIC (Staphylococcus aureus [3]) [µg/mL] | MIC [4] [µg/mL] | MIC (Staphylococcus aureus [5]) [µg/mL] | MIC (Escherichia coli [6]) [µg/mL] |
| --- | --- | --- | --- | --- | --- | --- |
| CCCC[C@H](CN(O)C=O)C(=O)N1CC=C[C@H]1C(=O)Nc1ccccn1 | 32 (≈ 88.8 µM) | 0.125 (≈ 0.347 µM) | 0.125 (≈ 0.347 µM) | 0.5 (≈ 1.39 µM) | 1 (≈ 2.77 µM) | > 64 |
| CCCC[C@H](CN(O)C=O)C(=O)N1CC=C[C@H]1C(=O)Nc1ccc(F)cn1 | 64 (≈ 169 µM) | 0.5 (≈ 1.32 µM) | 0.25 (≈ 0.661 µM) | 0.5 (≈ 1.32 µM) | 1 (≈ 2.64 µM) | > 64 |
| CCCC[C@H](CN(O)C=O)C(=O)N1CC=C[C@H]1C(=O)Nc1ccc(F)c[n+]1[O-] | 64 (≈ 162 µM) | 0.5 (≈ 1.27 µM) | 0.5 (≈ 1.27 µM) | 1 (≈ 2.54 µM) | 1 (≈ 2.54 µM) | > 64 |
| CCCC[C@H](CN(O)C=O)C(=O)N1CC=C[C@H]1C(=O)Nc1ncc(C)s1 | 16 (≈ 42.1 µM) | 0.0625 (≈ 0.164 µM) | 0.125 (≈ 0.329 µM) | 0.25 (≈ 0.657 µM) | 0.25 (≈ 0.657 µM) | 32 (≈ 84.1 µM) |
| CCCC[C@H](CN(O)C=O)C(=O)N1CC=C[C@H]1C(=O)N1CCOCC1 | > 64 | > 64 | 32 (≈ 90.5 µM) | > 64 | > 64 | > 64 |
| CCCC[C@H](CN(O)C=O)C(=O)N1CC=C[C@H]1C(=O)NC1CC1 | 32 (≈ 99 µM) | 64 (≈ 198 µM) | 2 (≈ 6.18 µM) | 4 (≈ 12.4 µM) | 32 (≈ 99 µM) | 64 (≈ 198 µM) |
| CCCC[C@H](CN(O)C=O)C(=O)N1CC=C[C@H]1C(=O)Nc1ccc(Cl)cc1 | > 64 | 8 (≈ 20.3 µM) | 1 (≈ 2.54 µM) | 4 (≈ 10.2 µM) | 2 (≈ 5.08 µM) | > 64 |
| CCCC[C@H](CN(O)C=O)C(=O)N1CC=C[C@H]1C(=O)Nc1ccccc1Br | > 64 | 32 (≈ 73 µM) | 1 (≈ 2.28 µM) | 8 (≈ 18.3 µM) | 4 (≈ 9.13 µM) | > 64 |
| CCCC[C@H](CN(O)C=O)C(=O)N1CC=C[C@H]1C(=O)Nc1cccc(Br)c1 | 16 (≈ 36.5 µM) | 8 (≈ 18.3 µM) | 0.125 (≈ 0.285 µM) | 1 (≈ 2.28 µM) | 1 (≈ 2.28 µM) | 64 (≈ 146 µM) |
| CCCC[C@H](CN(O)C=O)C(=O)N1CC=C[C@H]1C(=O)Nc1ccc(Br)cc1 | > 64 | 4 (≈ 9.13 µM) | 0.5 (≈ 1.14 µM) | 2 (≈ 4.56 µM) | 1 (≈ 2.28 µM) | > 64 |
| CCCC[C@H](CN(O)C=O)C(=O)N1CC=C[C@H]1C(=O)Nc1ccccc1Cl | 64 (≈ 162 µM) | 0.5 (≈ 1.27 µM) | 0.25 (≈ 0.635 µM) | 1 (≈ 2.54 µM) | 2 (≈ 5.08 µM) | > 64 |
| CCCC[C@H](CN(O)C=O)C(=O)N1CC=C[C@H]1C(=O)Nc1ccc(F)cc1 | 64 (≈ 170 µM) | 2 (≈ 5.3 µM) | 1 (≈ 2.65 µM) | 4 (≈ 10.6 µM) | 2 (≈ 5.3 µM) | > 64 |
| CCCC[C@H](CN(O)C=O)C(=O)N1CC=C[C@H]1C(=O)Nc1ccc([N+](=O)[O-])cc1 | 32 (≈ 79.1 µM) | 0.5 (≈ 1.24 µM) | 0.5 (≈ 1.24 µM) | 0.5 (≈ 1.24 µM) | 2 (≈ 4.95 µM) | > 64 |
| CCCC[C@H](CN(O)C=O)C(=O)N1CC=C[C@H]1C(=O)Nc1ccc(OC)cc1 | > 64 | 0.5 (≈ 1.28 µM) | 1 (≈ 2.57 µM) | 2 (≈ 5.14 µM) | 2 (≈ 5.14 µM) | > 64 |
| CCCC[C@H](CN(O)C=O)C(=O)N1CC=C[C@H]1C(=O)Nc1nnc(C(F)(F)F)s1 | > 64 | 32 (≈ 73.5 µM) | 8 (≈ 18.4 µM) | 16 (≈ 36.7 µM) | 16 (≈ 36.7 µM) | > 64 |
| CCCC[C@H](CN(O)C=O)C(=O)N1CC=C[C@H]1C(=O)N[C@@H](C)c1ccccc1 | > 64 | 4 (≈ 10.3 µM) | 8 (≈ 20.6 µM) | 8 (≈ 20.6 µM) | 16 (≈ 41.3 µM) | > 64 |
| CCCC[C@H](CN(O)C=O)C(=O)N1CC=C[C@H]1C(=O)N[C@H](C)c1ccccc1 | > 64 | 4 (≈ 10.3 µM) | 2 (≈ 5.16 µM) | 4 (≈ 10.3 µM) | 16 (≈ 41.3 µM) | > 64 |
| CCCC[C@H](CN(O)C=O)C(=O)N1CC=C[C@H]1C(=O)Nc1ccccc1 | 64 (≈ 178 µM) | 4 (≈ 11.1 µM) | 1 (≈ 2.78 µM) | 2 (≈ 5.56 µM) | 8 (≈ 22.3 µM) | > 64 |
| CCCC[C@H](CN(O)C=O)C(=O)N1CCC[C@H]1C(=O)Nc1ccc(F)c[n+]1[O-] | 64 (≈ 161 µM) | 0.25 (≈ 0.631 µM) | 0.5 (≈ 1.26 µM) | 0.5 (≈ 1.26 µM) | 1 (≈ 2.52 µM) | 64 (≈ 161 µM) |
| O=C(O)c1cn(C2CC2)c2cc(N3CCNCC3)c(F)cc2c1=O [CIPROFLOXACIN] | < 0.0312 | 0.5 (≈ 1.51 µM) | 1 (≈ 3.02 µM) | 0.25 (≈ 0.754 µM) | 0.5 (≈ 1.51 µM) | < 0.0312 |
| CC(=O)NC[C@H]1CN(c2ccc(N3CCOCC3)c(F)c2)C(=O)O1 [LINEZOLID] | > 64 |  |  | 0.5 (≈ 1.48 µM) |  | > 64 |
| CC1(C)S[C@@H]2[C@H](NC(=O)Cc3ccccc3)C(=O)N2[C@H]1C(=O)O [PENICILLIN G] | > 64 | 0.0625 (≈ 0.187 µM) | 64 (≈ 191 µM) | 2 (≈ 5.98 µM) | 1 (≈ 2.99 µM) | > 64 |
| CN[C@H](CC(C)C)C(=O)N[C@H]1C(=O)N[C@@H](CC(N)=O)C(=O)N[C@H]2C(=O)N[C@H]3C(=O)N[C@H](C(=O)N[C@H](C(=O)O)c4cc(O)cc(O)c4-c4cc3ccc4O)[C@H](O)c3ccc(c(Cl)c3)Oc3cc2cc(c3O[C@@H]2O[C@H](CO)[C@@H](O)[C@H](O)[C@H]2O[C@H]2C[C@](C)(N)[C@H](O)[C@H](C)O2)Oc2ccc(cc2Cl)[C@H]1O [VANCOMYCIN] | > 64 |  |  |  |  | > 64 |
